FAK blocker = blocks human focal adhesion kinase activity; biochemical FAK kinase activity assay; inhibition, %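 (tested at 7 µM)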; 0.84% of 97,000 active; AID 727; in the data active = inhibition above about 19%;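 note: 0% = DMSO and 100% = reference compound high control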
Plk1 PBD FP = inhibitors of human Plk1 polo box domain binding; P53350; Plk1 PBD phosphopeptide binding, fluorescence polarization; inhibition, %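 (tested at about 20 µM)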; 0.13% of 97,000 active; AID 693; in the data active = inhibition above about 34%, passing the limit was not always enough
PLK1 inh = blocks human PLK1 kinase activity | AID 619 | inhibition, % at 10 µM | 0.53% of 97,000 active | recombinant PLK1 kinase, TR-FRET peptide phosphorylation;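 active = inhibition of 50% or more in the single-concentration screen; inactive = inhibition below 50%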;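 note: 0% = DMSO max control and 100% = H-89 dihydrochloride min control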
Rev-RRE block = HIV Rev-RRE protein-RNA interaction inhibition | Rev peptide-RRE RNA binding, FRET | inhibition, % at 8 µM | 0.79% of 97,000 active;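 active = inhibition above the screen-wide mean plus 3 SD, cut at about 35% in these data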;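 note: 0% = median DMSO wells and 100% = median Neomycin B control wells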
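Test system: Cy5-tagged RRE RNA duplex with fluorescein-tagged Rev peptide | Read-out: % inhibition of FRET ratio versus controls | Probe or stimulus: Labelled Rev peptide | Incubation: 5 min RNA-compound premix plus 15 min binding step, 25 °C | Technique: FRET fluorescence readout | Benchmarks: DMSO low control, neomycin B high control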
Cav3 T inh = inhibitors of human Cav3.2 T-type calcium channel | Cav3.2-expressing cells, Fluo-4 calcium fluorescence FDSS; stronger effect = lower value | AID 449739 | B-score at 10 µM | 4% of 100,000 active;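 active = single-dose well whose peak fluorescence ratio is a statistical outlier from its plate by either plate-standardised score or position-corrected B-score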
Target sequence (O95180 whole entry, looked up): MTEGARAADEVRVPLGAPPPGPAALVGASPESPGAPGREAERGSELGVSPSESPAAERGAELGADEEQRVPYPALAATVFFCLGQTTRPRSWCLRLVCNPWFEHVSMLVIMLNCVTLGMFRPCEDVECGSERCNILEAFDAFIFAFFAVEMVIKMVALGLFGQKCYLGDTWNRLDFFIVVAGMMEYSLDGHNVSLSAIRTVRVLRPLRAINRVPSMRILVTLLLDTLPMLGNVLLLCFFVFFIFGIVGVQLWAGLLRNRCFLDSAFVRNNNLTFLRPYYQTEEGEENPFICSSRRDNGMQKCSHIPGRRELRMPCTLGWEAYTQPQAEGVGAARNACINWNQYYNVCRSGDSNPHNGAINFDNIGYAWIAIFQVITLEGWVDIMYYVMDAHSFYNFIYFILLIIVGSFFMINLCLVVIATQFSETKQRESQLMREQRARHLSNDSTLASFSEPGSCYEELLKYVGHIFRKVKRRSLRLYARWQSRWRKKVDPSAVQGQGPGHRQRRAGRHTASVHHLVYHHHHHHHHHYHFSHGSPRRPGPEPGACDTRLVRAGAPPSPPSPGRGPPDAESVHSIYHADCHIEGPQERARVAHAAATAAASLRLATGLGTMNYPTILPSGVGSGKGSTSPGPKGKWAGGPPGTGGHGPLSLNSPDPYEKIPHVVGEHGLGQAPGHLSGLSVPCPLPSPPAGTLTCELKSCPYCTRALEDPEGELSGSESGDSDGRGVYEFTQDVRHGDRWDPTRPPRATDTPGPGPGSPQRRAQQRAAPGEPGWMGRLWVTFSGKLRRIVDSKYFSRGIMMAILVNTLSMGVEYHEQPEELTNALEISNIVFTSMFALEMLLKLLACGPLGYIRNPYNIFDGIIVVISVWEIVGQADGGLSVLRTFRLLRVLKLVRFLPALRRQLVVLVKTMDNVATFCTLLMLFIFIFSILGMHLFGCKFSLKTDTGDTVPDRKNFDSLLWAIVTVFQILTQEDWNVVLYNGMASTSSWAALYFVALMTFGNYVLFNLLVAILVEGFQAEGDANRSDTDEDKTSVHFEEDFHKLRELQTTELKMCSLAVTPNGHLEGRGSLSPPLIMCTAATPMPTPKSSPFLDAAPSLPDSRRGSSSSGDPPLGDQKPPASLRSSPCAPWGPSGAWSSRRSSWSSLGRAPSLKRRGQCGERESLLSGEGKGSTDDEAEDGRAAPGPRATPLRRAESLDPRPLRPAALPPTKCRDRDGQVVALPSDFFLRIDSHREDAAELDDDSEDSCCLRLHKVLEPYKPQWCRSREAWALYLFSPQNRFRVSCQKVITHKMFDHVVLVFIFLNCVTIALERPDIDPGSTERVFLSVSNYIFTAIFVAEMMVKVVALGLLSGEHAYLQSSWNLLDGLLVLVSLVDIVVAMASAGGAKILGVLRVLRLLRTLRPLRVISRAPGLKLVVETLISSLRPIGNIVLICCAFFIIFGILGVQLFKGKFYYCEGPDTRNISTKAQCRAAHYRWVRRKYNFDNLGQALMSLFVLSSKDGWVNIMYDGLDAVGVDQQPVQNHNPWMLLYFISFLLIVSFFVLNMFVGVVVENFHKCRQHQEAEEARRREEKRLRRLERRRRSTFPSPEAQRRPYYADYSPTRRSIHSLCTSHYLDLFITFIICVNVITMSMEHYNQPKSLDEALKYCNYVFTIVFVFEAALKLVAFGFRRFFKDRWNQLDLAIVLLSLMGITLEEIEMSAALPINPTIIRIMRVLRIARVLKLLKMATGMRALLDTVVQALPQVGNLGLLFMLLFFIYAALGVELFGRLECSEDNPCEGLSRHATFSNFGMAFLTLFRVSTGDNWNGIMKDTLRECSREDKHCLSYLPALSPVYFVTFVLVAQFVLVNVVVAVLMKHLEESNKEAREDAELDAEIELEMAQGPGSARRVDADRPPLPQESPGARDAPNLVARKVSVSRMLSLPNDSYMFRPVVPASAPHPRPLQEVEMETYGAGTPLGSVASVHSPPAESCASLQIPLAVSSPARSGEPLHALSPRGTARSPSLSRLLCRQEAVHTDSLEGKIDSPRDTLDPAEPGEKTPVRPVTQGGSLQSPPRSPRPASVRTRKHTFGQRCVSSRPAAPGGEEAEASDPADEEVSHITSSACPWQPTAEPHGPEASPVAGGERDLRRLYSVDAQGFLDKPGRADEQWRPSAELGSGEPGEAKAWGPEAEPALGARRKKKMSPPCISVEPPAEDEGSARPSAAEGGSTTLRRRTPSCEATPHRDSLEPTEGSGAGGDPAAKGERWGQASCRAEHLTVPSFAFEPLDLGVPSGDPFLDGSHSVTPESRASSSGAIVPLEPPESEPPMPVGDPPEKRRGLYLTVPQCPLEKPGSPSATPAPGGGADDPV
EphB4 ephrin blk = antagonists of human EphB4-ephrin-B2 interaction. EphB4 LBD / TNYL-RAW-Alexa532 peptide, fluorescence polarization. inhibition, % at 7 µM. P54760. 0.15% of 97,000 active;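 active = inhibition above the screen-wide mean inhibition plus 3 SD, cut at about 15% in these data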;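 note: 0% = DMSO wells and 100% = excess unlabeled TNYL-RAW peptide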
PBD redox DR = counter-screen for Plk1 PBD inhibitors: redox cycling H2O2 generation; shares compounds with Plk1 PBD FP; EC50, µM; AID 876; 120 tested, under 10 active; DTT; call rule not given here
Numbers without * were called inactive; · = no result given; [ ] = dose if it differs, or a comment. Most compounds without a hit are left out; they make up all but 5.3% or so of the library.

SMILES | FAK blocker | Plk1 PBD FP | PLK1 inh | Rev-RRE block | Cav3 T inh | EphB4 ephrin blk | PBD redox DR
NC(=O)Cn1c(S(=O)(=O)Cc2ccccc2)nc2ccccc21 | 3 | 43* | -12 | 4 | -0.98 | 1 | >50
CCOC(=O)CSc1nc2ccccc2c(=O)n1CC | 0 | 11 | -7 | 7 | -1.4 | 2 | ·
COc1cc(CCC(O)CC(=O)CCc2ccccc2)ccc1O (centres undefined) | · | · | · | · | -0.17 | · | ·
COc1ccccc1C1SCCN1S(=O)(=O)c1cccc(C(F)(F)F)c1 (centres undefined) | -1 | 51* | -6 | 8 | -2.9 | -12 | >50
O=C(O)COc1ccc(Br)cc1/C=N/O | 3 | 45* | -1 | 4 | 0.54 | -10 | >50
Cc1onc(-c2c(Cl)cccc2Cl)c1C(=O)N1CCc2ccccc2C1 | 5 | -23 | -9 | 8 | · | 8 | ·
O=C(Nc1ccccn1)C1CCN(S(=O)(=O)c2cccc3nonc23)CC1 | 0 | 36* | -1 | 0 | -0.33 | 4 | >50
O=C1CCN2C=Nc3cccc4ccc1c2c34 | 18 | 51* | -20 | 130*[fluorescence artefact?] | -8.5* | -4 | >50
NC(=O)C1(N2CCCCC2)CCN(C(=O)NC2CCCCC2)CC1 | -2 | 52* | -3 | 9 | 0.25 | 8 | >50
O=C(CN1C(=O)COc2ccccc21)NCc1ccc(C(=O)O)cc1 | -2 | 51* | 5 | 5 | -0.15 | -4 | >50
O=C(Cc1ccccc1)NCC(=O)N1CCCCCC1 | 1 | 11 | -33 | 9 | 0.42 | -5 | ·
COCCNC(=O)c1cc(-c2ccccc2)nn1CC1CC(c2cccnc2)=NO1 (centres undefined) | · | · | · | · | -0.0053 | · | ·
Cc1nn(C(C)C(=O)N2CCCCC2)c(=O)c2c1sc1ccccc12 (centres undefined) | 0 | 43* | -9 | 3 | · | -5 | >50
C[C@H]1CC[C@@]2(O[C@@H](CCO)C[C@H](O)[C@H]2O)O1 | · | · | · | · | 0.038 | · | ·
CC(C)=CC(=O)NCCc1ccccc1 | 0 | 51* | -5 | 3 | 0.17 | -11 | >50
CSc1nsc(SCc2ccc(F)cc2)n1 | 1 | -15 | -5 | 6 | 0.33 | -3 | ·
Cc1ccc(-n2c(=O)[nH]c3cc(C(=O)NC4CCN(Cc5ccccc5)CC4)ccc3c2=O)cc1 | -1 | 17 | -1 | 2 | 0.05 | -9 | ·
CNC(=O)CC(C(=O)O)c1ccc(OCC(C)C)cc1 (centres undefined) | -6 | 64* | -4 | -1 | · | -3 | >50
C=CCn1c2ccccc2c2nnc(SCc3ccc4nonc4c3)nc21 | -1 | 50* | -6 | 10 | -3.4 | 0 | >50
Cc1ccc(Cl)cc1N1CCN(S(=O)(=O)c2ccc3c(c2)oc(=O)n3C)CC1 | -1 | 39* | -9 | 6 | -2.1 | -11 | >50
Cc1ccnc2nc(C(=O)NCCc3ccc(F)cc3)nn12 | 0 | -23 | -7 | 7 | 0.22 | 2 | ·
CCC(=O)Nc1ccccc1C(=O)NC1CCCCC1 | -1 | 41* | -12 | 3 | -1.1 | -2 | >50
CC(=O)Nc1nc(=S)ss1 | -2 | -21 | -5 | 12 | -0.34 | 3 | ·
Cc1ccc(OCC(=O)Nc2ccc(N3CCOCC3)cc2)cc1 | 4 | 39* | -8 | 1 | 1.3 | -4 | >50
CCOc1ccccc1NC(=O)CSc1nnc(-c2ccco2)n1Cc1ccco1 | 5 | -1 | -13 | 14 | -0.61 | -4 | ·
SMILES | FAK blocker | Plk1 PBD FP | PLK1 inh | Rev-RRE block | Cav3 T inh | EphB4 ephrin blk | PBD redox DR
COc1cc2c(OC(C)=O)c3c(c(-c4ccc5c(c4)OCO5)c2cc1OC)C(=O)OC3 | · | · | · | · | 1.1 | · | ·
Cc1ccc(S(=O)(=O)/N=C2/NC(=O)/C(=C\c3ccco3)S2)cc1 | -1 | -40 | -16 | 5 | · | -2 | ·
Cc1nc2cccc(C)n2c(=O)c1Cl | -1 | 42* | 3 | 3 | 1.1 | 1 | >50
CS(=O)(=O)N1CCN(C/C=C/c2ccccc2)CC1 | -2 | 47* | 8 | -2 | 0.37 | -3 | >50
O=C(CC1Sc2ncnn2C1=O)Nc1ccccc1 (centres undefined) | -4 | 12 | -1 | 17 | 0.2 | 2 | ·
COc1cc(C)ccc1NC(=O)c1ccc(S(=O)(=O)N2CCOCC2)cc1 | -4 | 27 | -6 | 6 | -0.016 | -10 | ·
CC1Cn2c(nnc2-c2cc3ccccc3cc2O)S1 (centres undefined) | 2 | 57* | -5 | 2 | 1.6 | -1 | >50
CCc1nc2cc(Cl)c(Cl)cc2[nH]1 | 1 | 50* | 2 | 3 | 0.032 | 10 | >50
CC(C)=CCCC1(C)C=Cc2c(c(C)cc3c2[nH]c2cc(O)ccc23)O1 (centres undefined) | · | · | · | · | -0.2 | · | ·
NC(=O)C1CCN(C2=C(Cl)C(=O)c3ccccc3C2=O)CC1 | 12 | 66* | 11 | 5 | -0.68 | 2 | >50
CCOCCCNC(=O)CCCOc1ccccc1 | -1 | 43* | -8 | 4 | 0.012 | 3 | >50
O=C(NCC1CC1)[C@]1(C(F)(F)F)C[C@H](CCC2CCCCC2)CCCO1 | · | · | · | · | -0.56 | · | ·
COc1cccc(-c2nc(CS(=O)(=O)c3ccccc3)no2)c1 | 2 | -10 | -14 | 1 | · | -2 | ·
CC1CCN(C(=S)c2cn(Cc3ccc(F)cc3)c3ccccc23)CC1 | 2 | 4 | -16 | 4 | -2 | 6 | ·
O=C(NCc1ccncc1)Nc1ccc(F)cc1 | 0 | -10 | -1 | 3 | 0.3 | 1 | ·
CCC(=O)N1CCN(c2ccc(NC(=O)c3ccc4c(c3)OCO4)cc2)CC1 | 1 | 44* | -10 | 0 | -0.0018 | 6 | >50
COC(=O)c1cc(S(=O)(=O)n2nc(C)c(Br)c2C)c(Cl)cc1Cl | -1 | -3 | 3 | 13 | 1.2 | 2 | ·
CC(C)OCCCNC(=O)c1ccc(NC(=O)C2CCCO2)cc1 (centres undefined) | -3 | 35* | -7 | 1 | 0.75 | -8 | >50
CCOc1ccc(NC(=O)C/C(N)=N/O)cc1 | 2 | 7 | -5 | 4 | -0.16 | 0 | ·
Cc1cccc2[nH]c3c(N4CCN(C(=O)c5ccco5)CC4)ncnc3c12 | 2 | 51* | 1 | 12 | 0.76 | -5 | >50
COc1cccc(CN=CC2=C(O)CC(C)(C)CC2=O)c1OC | -5 | 0 | 1 | -1 | 1.9 | -3 | ·
CCOC(=O)CCC(=O)N1CCOCCOCCN(C(=O)CCC(=O)OCC)CCOCCOCC1 | 0 | -9 | -11 | -2 | 0.82 | -2 | ·
CCCCNC(=O)c1ccc(NC(=O)C2CCCO2)cc1 (centres undefined) | · | · | · | · | -0.43 | · | ·
Nc1nc2c3ccccc3nc(C3CC3)n2n1 | -3 | 5 | -16 | 5 | · | 1 | ·
C[C@@H]1CCC[C@]2(O[C@@H](CCO)C[C@@H](O)[C@@H]2O)O1 | · | · | · | · | 0.057 | · | ·
COC(=O)CCc1c(C)[nH]c(=S)[nH]c1=O | 8 | 45* | -7 | 6 | 0.042 | 5 | >50

Compound activity from PubChem BioAssay.
